The values below come from ChEMBL document CHEMBL3739340, “Synthesis and Evaluation of Novel Erlotinib-NSAID Conjugates as More Comprehensive Anticancer Agents” (ACS Med Chem Lett, 2015).

Series [1] can be described thus: Antiproliferative activity against human HCC827 cells after 72 hrs by CCK-8 assay. Format: functional, cell-based. The conditions noted are these: HCC827, 72 h.
Series [2] addresses T1, Prostaglandin G/H synthase 1 (Ovis aries, UniProt P05979).
T1 sequence (P05979 whole entry): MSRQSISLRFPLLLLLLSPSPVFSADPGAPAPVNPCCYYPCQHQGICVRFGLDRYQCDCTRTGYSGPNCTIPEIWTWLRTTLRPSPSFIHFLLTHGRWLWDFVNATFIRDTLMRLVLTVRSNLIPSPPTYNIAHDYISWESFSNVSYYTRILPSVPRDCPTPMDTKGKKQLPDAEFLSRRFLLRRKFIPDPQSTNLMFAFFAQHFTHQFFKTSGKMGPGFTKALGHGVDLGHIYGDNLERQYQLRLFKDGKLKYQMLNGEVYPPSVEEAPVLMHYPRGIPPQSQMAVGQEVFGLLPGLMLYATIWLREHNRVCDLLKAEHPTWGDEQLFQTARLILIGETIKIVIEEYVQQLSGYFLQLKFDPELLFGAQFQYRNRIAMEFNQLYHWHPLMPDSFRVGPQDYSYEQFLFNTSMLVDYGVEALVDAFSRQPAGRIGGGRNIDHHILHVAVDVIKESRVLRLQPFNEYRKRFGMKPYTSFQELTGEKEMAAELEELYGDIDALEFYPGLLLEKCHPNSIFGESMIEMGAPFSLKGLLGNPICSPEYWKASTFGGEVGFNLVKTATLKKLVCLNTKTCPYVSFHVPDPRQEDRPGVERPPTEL
In words: Inhibition of Ovine COX-1 preincubated for 15 mins by fluorescence analysis.

Series [3] relates to A-431. In words: Antiproliferative activity against human A431 cells after 72 hrs by CCK-8 assay. Format: functional, cell-based.
The target of series [4] is Epidermal growth factor receptor (Homo sapiens, UniProt P00533). In words: Inhibition of EGFR (unknown origin) using tyrosine 4 as substrate by fluorescence analysis.
A short description of series [5]: Drug level in human HCC827 cells treated with 2-(4-(3-ethynylphenylamino)-6-(2-methoxyethoxy)quinazolin-7-yloxy)ethyl 2-(6-methoxynaphthalen-2-yl)propanoate by LC-MS/MS analysis. Type of series: ADME, cell-based. The essentials: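 Conjugate added to culture medium (containing active serum) and incubated with HCC827 tumor cells for up to 24 h. Samples taken over time to follow hydrolysis of the conjugate and release of the parent molecules.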

Where [6] appears, read: Homo sapiens, A-431, 72 h, read-out: IC50.

Sequence of Epidermal growth factor receptor (P00533 whole entry): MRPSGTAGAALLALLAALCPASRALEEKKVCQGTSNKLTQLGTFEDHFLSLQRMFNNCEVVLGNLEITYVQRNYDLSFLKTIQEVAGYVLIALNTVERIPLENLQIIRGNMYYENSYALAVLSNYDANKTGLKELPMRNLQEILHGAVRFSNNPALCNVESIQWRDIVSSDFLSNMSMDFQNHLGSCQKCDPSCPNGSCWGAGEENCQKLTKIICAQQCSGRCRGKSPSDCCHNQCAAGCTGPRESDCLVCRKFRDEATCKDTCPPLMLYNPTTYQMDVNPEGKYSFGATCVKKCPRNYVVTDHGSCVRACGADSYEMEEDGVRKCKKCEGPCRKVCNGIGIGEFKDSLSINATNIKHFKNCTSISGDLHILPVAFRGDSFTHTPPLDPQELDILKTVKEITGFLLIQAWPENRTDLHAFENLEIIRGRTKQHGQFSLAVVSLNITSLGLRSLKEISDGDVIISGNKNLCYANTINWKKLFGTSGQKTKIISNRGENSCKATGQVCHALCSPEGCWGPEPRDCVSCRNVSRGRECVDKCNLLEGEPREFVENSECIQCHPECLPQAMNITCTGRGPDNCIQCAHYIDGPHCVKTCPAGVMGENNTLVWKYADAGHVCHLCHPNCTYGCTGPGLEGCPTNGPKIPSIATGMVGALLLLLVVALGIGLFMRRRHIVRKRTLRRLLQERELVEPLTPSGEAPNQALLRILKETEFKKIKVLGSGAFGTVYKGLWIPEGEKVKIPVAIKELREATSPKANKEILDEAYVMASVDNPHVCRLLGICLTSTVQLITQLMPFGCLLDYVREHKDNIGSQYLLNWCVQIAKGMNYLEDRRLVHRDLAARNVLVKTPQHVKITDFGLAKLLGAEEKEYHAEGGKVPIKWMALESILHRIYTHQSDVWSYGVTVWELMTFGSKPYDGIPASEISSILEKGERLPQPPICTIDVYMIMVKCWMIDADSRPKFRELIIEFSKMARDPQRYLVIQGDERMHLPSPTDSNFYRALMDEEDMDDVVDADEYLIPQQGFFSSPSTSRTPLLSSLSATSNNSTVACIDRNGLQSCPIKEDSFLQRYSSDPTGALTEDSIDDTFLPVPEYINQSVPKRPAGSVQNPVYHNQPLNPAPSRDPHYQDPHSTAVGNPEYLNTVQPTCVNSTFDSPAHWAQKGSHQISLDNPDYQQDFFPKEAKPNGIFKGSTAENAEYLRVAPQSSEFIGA

One may read the IC50 as the midpoint of a concentration-inhibition curve. Consider `C#Cc1cccc(Nc2ncnc3cc(OCCOC(=O)c4ccccc4OC(C)=O)c(OCCOC(=O)c4ccccc4OC(C)=O)cc23)c1`, for which the IC50 in series [1] was 900 nM; in series [2], 39600 nM; in series [3] (setting [6]) it was above 10000 nM; in series [4] it was 34 nM.

As to `C#Cc1cccc(Nc2ncnc3cc(OCCOC(=O)CC4=C(C)/C(=C\c5ccc([S+](C)[O-])cc5)c5ccc(F)cc54)c(OCCOC)cc23)c1` (stereo not drawn), the IC50 was 300 nM in series [1], above 10000 nM in series [2], 5400 nM in series [3] (setting [6]) and 31 nM in series [4].

Take `CC(=O)Oc1ccccc1C(=O)O` [ASPIRIN]: in series [4], the IC50 is above 10000 nM.

In the case of `C#Cc1cccc(Nc2ncnc3cc(OCCOC(=O)Cc4c(C)n(C(=O)c5ccc(Cl)cc5)c5ccc(OC)cc45)c(OCCOC)cc23)c1`, the concentration for half-maximal inhibition (IC50) is 900 nM in series [1], 11300 nM in series [2], above 10000 nM in series [3] (setting [6]) and 27 nM in series [4].

Take `C#Cc1cccc(Nc2ncnc3cc(OCCOC)c(OCCOC(=O)Cc4c(C)n(C(=O)c5ccc(Cl)cc5)c5ccc(OC)cc45)cc23)c1`: the half-maximal inhibitory concentration (IC50) in series [1] was 1200 nM; in series [3] (setting [6]), above 10000 nM.

As for `C#Cc1cccc(Nc2ncnc3cc(OCCOC)c(OCCOC(=O)CC4=C(C)/C(=C\c5ccc([S+](C)[O-])cc5)c5ccc(F)cc54)cc23)c1` (stereo not drawn), the IC50 in series [1] was found to be 400 nM; in series [3] (setting [6]), 4800 nM.

Regarding `C#Cc1cccc(Nc2ncnc3cc(OCCOC(=O)C(C)c4ccc5cc(OC)ccc5c4)c(OCCOC(=O)C(C)c4ccc5cc(OC)ccc5c4)cc23)c1` (stereo not drawn), the concentration for half-maximal inhibition (IC50) in series [1] was 2300 nM; in series [2], above 10000 nM; in series [3] (a-431), “Not Active”; in series [4], 390 nM.

As for `C#Cc1cccc(Nc2ncnc3cc(OCCOC)c(OCCOC(=O)C(C)c4ccc(CC(C)C)cc4)cc23)c1` (stereo not drawn), the 50% inhibitory concentration (IC50) in series [1] and in series [3] (setting [6]) was above 10000 nM each time.

With `C#Cc1cccc(Nc2ncnc3cc(OCCOC(=O)C(C)c4ccc(CC(C)C)cc4)c(OCCOC(=O)C(C)c4ccc(CC(C)C)cc4)cc23)c1` (stereo not drawn), the IC50 in series [1] is 16500 nM; in series [2], above 10000 nM; in series [3] (a-431) it was “Not Active”; in series [4] it was above 10000 nM.

In the case of `C#Cc1cccc(Nc2ncnc3cc(OCCOC(=O)c4ccc(C(=O)Nc5ccc6c(c5)C(C)(C)CCC6(C)C)cc4)c(OCCOC(=O)c4ccc(C(=O)Nc5ccc6c(c5)C(C)(C)CCC6(C)C)cc4)cc23)c1`, the 50% inhibitory concentration (IC50) was above 10000 nM in series [1], above 10000 nM in series [2], “Not Active” in series [3] (a-431) and 880 nM in series [4].

Take `C#Cc1cccc(Nc2ncnc3cc(OCCOC)c(OCCOC(=O)c4ccccc4OC(C)=O)cc23)c1`: the IC50 is 100 nM in series [1] and above 10000 nM in series [3] (setting [6]).

Turning to `C#Cc1cccc(Nc2ncnc3cc(OCCOC(=O)Cc4c(C)n(C(=O)c5ccc(Cl)cc5)c5ccc(OC)cc45)c(OCCOC(=O)Cc4c(C)n(C(=O)c5ccc(Cl)cc5)c5ccc(OC)cc45)cc23)c1`, the IC50 in series [1] was 1600 nM; in series [2], 31400 nM; in series [3] (setting [6]) it was above 10000 nM; in series [4], 33 nM.

As for `C#Cc1cccc(Nc2ncnc3cc(OCCOC(=O)C(C)c4cccc(C(=O)c5ccccc5)c4)c(OCCOC(=O)C(C)c4cccc(C(=O)c5ccccc5)c4)cc23)c1` (stereo not drawn), the IC50 in series [1] was 2100 nM; in series [3] (setting [6]), above 10000 nM.

As to `CC(C)Cc1ccc(C(C)C(=O)O)cc1` (stereo not drawn) [IBUPROFEN], in series [4], the 50% inhibitory concentration (IC50) is above 10000 nM.

In the case of `CC(C(=O)O)c1cccc(C(=O)c2ccccc2)c1` (stereo not drawn) [KETOPROFEN], the values for the IC50 in series [2] and in series [4] were 67 nM and above 10000 nM, respectively.

Regarding `C#Cc1cccc(Nc2ncnc3cc(OCCOC(=O)CC4=C(C)/C(=C/c5ccc([S+](C)[O-])cc5)c5ccc(F)cc54)c(OCCOC(=O)CC4=C(C)/C(=C/c5ccc([S+](C)[O-])cc5)c5ccc(F)cc54)cc23)c1` (stereo not drawn), the IC50 in series [1] is 3500 nM; in series [2], above 10000 nM; in series [3] (setting [6]), above 10000 nM; in series [4], 27 nM.

Regarding `C#Cc1cccc(Nc2ncnc3cc(OCCOC)c(OCCOC(=O)C(C)c4cccc(C(=O)c5ccccc5)c4)cc23)c1` (stereo not drawn), the half-inhibitory concentration (IC50) in series [1] was determined as 300 nM; in series [3] (setting [6]) it was 1700 nM.

Take `CC1=C(CC(=O)O)c2cc(F)ccc2/C1=C\c1ccc([S+](C)[O-])cc1` (stereo not drawn): the results for the IC50 in series [2] and in series [4] were 16000 nM and above 10000 nM, respectively.

Consider `COc1ccc2c(c1)c(CC(=O)O)c(C)n2C(=O)c1ccc(Cl)cc1` [INDOMETHACIN], for which, in series [4], the IC50 was above 10000 nM.

For the molecule `C#Cc1cccc(Nc2ncnc3cc(OCCO)c(OCCOC)cc23)c1`, the IC50 in series [1] is 14 nM; in series [2], above 10000 nM; in series [3] (setting [6]), 1270 nM; in series [4], 1 nM. The Drug metabolism entry in series [5] is listed as “metabolite_detected”.

In series [2], `C#Cc1cccc(Nc2ncnc3cc(OCCOC)c(OCCOC)cc23)c1` [ERLOTINIB] yielded a half-inhibitory concentration (IC50) above 10000 nM.

`COc1ccc2cc(C(C)C(=O)O)ccc2c1` (racemic): in series [5], the Drug metabolism result is recorded as “metabolite_detected”. Also, the 50% inhibitory concentration (IC50) in series [4] was above 10000 nM.

With `C#Cc1cccc(Nc2ncnc3cc(OCCOC(=O)C(C)c4ccc(CC(C)C)cc4)c(OCCOC)cc23)c1` (stereo not drawn), the IC50 in series [1] was 400 nM; in series [2], 44700 nM; in series [3] (setting [6]), 2200 nM; in series [4], 9 nM.

With `C#Cc1cccc(Nc2ncnc3cc(OCCOC)c(OCCOC(=O)C(C)c4ccc5cc(OC)ccc5c4)cc23)c1` (stereo not drawn), the IC50 in series [1] worked out at 500 nM; in series [3] (setting [6]) it was 5000 nM.

On to `C#Cc1cccc(Nc2ncnc3cc(OCCOC(=O)c4ccc(C(=O)Nc5ccc6c(c5)C(C)(C)CCC6(C)C)cc4)c(OCCOC)cc23)c1`, for which the 50% inhibitory concentration (IC50) in series [1] was 200 nM; in series [2] it was above 10000 nM; in series [3] (setting [6]), above 10000 nM; in series [4] it was 32 nM.

`C#Cc1cccc(Nc2ncnc3cc(OCCOC(=O)c4ccccc4OC(C)=O)c(OCCOC)cc23)c1`: the half-inhibitory concentration (IC50) in series [1] is 100 nM; in series [2] it was above 10000 nM; in series [3] (setting [6]) it was 1800 nM; in series [4], 5 nM.
